Blank lines part the entries; values can stand above or below the molecule they belong to. Active and inactive are the calls of the source. The calls are words filed in the database; no cut-off is given here.
Legend:
[1] = target: T1, Protein deacetylase HDAC6 (Mus musculus) (UniProt Q9Z2V5); assay: Inhibition of mouse HDAC6 expressed in 293T cells at 100 uM using Ac-KGLGK(Ac)-MCA as substrate measured after 30 mins by fluorescence assay relative to control
T1 sequence (whole entry): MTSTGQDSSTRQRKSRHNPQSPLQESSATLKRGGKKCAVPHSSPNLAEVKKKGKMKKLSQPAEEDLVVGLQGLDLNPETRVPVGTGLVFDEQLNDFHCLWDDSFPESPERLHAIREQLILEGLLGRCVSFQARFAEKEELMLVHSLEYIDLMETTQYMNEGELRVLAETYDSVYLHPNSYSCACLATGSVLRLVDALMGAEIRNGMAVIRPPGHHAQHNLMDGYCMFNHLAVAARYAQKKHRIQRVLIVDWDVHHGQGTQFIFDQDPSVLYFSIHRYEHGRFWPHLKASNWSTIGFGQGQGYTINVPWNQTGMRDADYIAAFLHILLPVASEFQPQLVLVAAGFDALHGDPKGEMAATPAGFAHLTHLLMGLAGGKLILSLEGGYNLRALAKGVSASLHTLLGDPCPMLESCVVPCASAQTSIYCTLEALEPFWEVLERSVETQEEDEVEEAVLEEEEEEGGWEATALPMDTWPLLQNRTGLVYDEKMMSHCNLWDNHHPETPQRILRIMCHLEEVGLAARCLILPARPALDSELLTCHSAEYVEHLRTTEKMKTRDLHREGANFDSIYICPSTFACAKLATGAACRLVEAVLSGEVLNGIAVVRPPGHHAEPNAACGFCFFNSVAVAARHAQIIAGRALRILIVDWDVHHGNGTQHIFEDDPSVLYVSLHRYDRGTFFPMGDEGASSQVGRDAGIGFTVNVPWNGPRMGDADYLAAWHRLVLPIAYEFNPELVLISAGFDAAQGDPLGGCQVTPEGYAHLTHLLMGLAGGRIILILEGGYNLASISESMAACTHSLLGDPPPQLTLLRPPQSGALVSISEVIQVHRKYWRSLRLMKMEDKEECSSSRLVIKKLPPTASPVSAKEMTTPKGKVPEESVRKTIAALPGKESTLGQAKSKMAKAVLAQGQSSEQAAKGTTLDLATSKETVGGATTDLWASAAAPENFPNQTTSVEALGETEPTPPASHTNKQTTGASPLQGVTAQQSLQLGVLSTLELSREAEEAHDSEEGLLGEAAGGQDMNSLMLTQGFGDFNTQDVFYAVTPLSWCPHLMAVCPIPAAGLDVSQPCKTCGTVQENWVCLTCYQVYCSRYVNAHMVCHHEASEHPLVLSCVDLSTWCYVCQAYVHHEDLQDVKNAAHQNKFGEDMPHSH

[2] = Substrate activity at PYSOCA in human CMEC/D3 cells assessed as transporter-mediated drug uptake measured for 2 mins at 37degC in presence of diphenhydramine; assay type: ADME, cell-based
Method in brief: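 Uptake by hCMEC/D3 cells was measured at various substrate concentrations, at 37 °C for 2 min, with or without diphenhydramine (100 µM). Data were analysed by Michaelis-Menten and Lineweaver-Burk plots using nonlinear least-squares regression (Eqs. 1 and 2). Mean ± S.E., n = 4.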

[3] = Substrate activity at PYSOCA in human CMEC/D3 cells assessed as transporter-mediated drug uptake measured for 2 mins at 37degC in presence of tramadol; assay type: ADME, cell-based
[4] = Substrate activity at PYSOCA in human CMEC/D3 cells assessed as transporter-mediated drug uptake measured for 2 mins at 37degC in presence of varenicline; assay type: ADME, cell-based
[5] = Substrate activity at PYSOCA in human CMEC/D3 cells assessed as transporter-mediated drug uptake measured for 2 mins at 37degC in presence of clonidine; assay type: ADME, cell-based
[6] = Substrate activity at PYSOCA in human CMEC/D3 cells assessed as transporter-mediated drug uptake measured for 2 mins at 37degC in presence of MPP+; assay type: ADME, cell-based
[7] = Substrate activity at PYSOCA in human CMEC/D3 cells assessed as transporter-mediated drug uptake clearance assessed per mg protein at 4degC measured after 30 mins; assay type: ADME, cell-based; details: 0.5 h
Method in brief: (§1)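 Uptake by hCMEC/D3 cells followed over time at 37 °C or 4 °C. Clearance was calculated from the initial linear slope, expressed per mg protein. Mean ± S.E., n = 4.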

[8] = Substrate activity at PYSOCA in human CMEC/D3 cells assessed as transporter-mediated drug uptake measured for 2 mins at 37degC in presence of pyrilamine; assay type: ADME, cell-based
[9] = Substrate activity at PYSOCA in human CMEC/D3 cells assessed as transporter-mediated drug uptake clearance assessed per mg protein at 37degC; assay type: ADME, cell-based; method in brief: as §1
[10] = Substrate activity at PYSOCA in human CMEC/D3 cells assessed as transporter-mediated drug uptake measured for 2 mins at 37degC in presence of L-carnitine; assay type: ADME, cell-based
[11] = Substrate activity at PYSOCA in human CMEC/D3 cells assessed as transporter-mediated drug uptake measured for 2 mins at 37degC in presence of decynium-22; assay type: ADME, cell-based
[12] = Substrate activity at PYSOCA in human CMEC/D3 cells assessed as transporter-mediated drug uptake measured for 2 mins at 37degC in presence of choline; assay type: ADME, cell-based
[13] = Substrate activity at PYSOCA in human CMEC/D3 cells assessed as transporter-mediated drug uptake measured for 2 mins at 37degC in presence of TEA; assay type: ADME, cell-based
[14] = Substrate activity at PYSOCA in human CMEC/D3 cells assessed as transporter-mediated drug uptake measured for 2 mins at 37degC in presence of memantine; assay type: ADME, cell-based
[15] = target: Histone deacetylase (Homo sapiens) (UniProt Q13547+O15379+Q9UBN7+Q92769+Q9UQL6+Q8WUI4+Q9BY41+Q96DB2+P56524+Q9UKV0+Q969S8); details: at 10 µM

Compound: COc1ccc(CN(CCN(C)C)c2ccc(C(=O)Nc3cc(-c4ccccc4)ccc3N)cn2)cc1
- inhibition [1]: 14%

Compound: COc1ccc(CN(CCN(C)C)c2ccc(C(=O)Nc3cc(I)ccc3N)cn2)cc1
- inhibition [1]: 16%

Compound: COc1ccc(CN(CCN(C)C)c2ccc(C(=O)Nc3cc(-c4ccco4)ccc3N)cn2)cc1
- inhibition [1]: 15%

Compound: COc1ccc(CN(CCN(C)C)c2ccc(C(=O)Nc3cc(-c4cccs4)ccc3N)cn2)cc1
- inhibition [1]: 15%

Other lines, results leading:

- inhibition [1]: 7%
Compound: COc1ccc(CN(CCN(C)C)c2ccc(C(=O)Nc3cc(Cl)ccc3N)cn2)cc1

- inhibition [1]: 21%
Compound: COc1ccc(CN(CCN(C)C)c2ccc(C(=O)Nc3cc(Br)ccc3N)cn2)cc1

- inhibition [1]: 98%
Compound: CC(/C=C/C(=O)NO)=C\[C@@H](C)C(=O)c1ccc(N(C)C)cc1

- Activity [2]: Active
- Activity [3]: Active
- Activity [4]: Active
- Activity [5]: Active
- Activity [6]: Active
- Activity [7]: Active
- Activity [8]: Active
- CL [9]: 1.26 µL/min
- Activity [10]: Active
- Activity [11]: Active
- Activity [12]: Active
- Activity [13]: Active
- inhibition [1]: 18%
- Activity [14]: Active
- inhibition [15]: Active
Compound: CC(=O)Nc1ccc(C(=O)Nc2ccccc2N)cc1 [TACEDINALINE]

From ChEMBL document CHEMBL4196230, “Design, Synthesis, and Blood-Brain Barrier Transport Study of Pyrilamine Derivatives as Histone Deacetylase Inhibitors” (ACS Med Chem Lett, 2018)
